Source: ChEMBL document CHEMBL1122788, “Quantitative relationships between alpha-adrenergic activity and binding affinity of alpha-adrenoceptor agonists and antagonists” (J Med Chem, 1984)
Where a name gives a salt, the structure may show the parent alone.

Columns and labels:
Rattus norvegicus [1] = test: Hypertensive activity (increase in arterial pressure to 60 mmHg)) after i.v. administration to pithed rats.
[2] = biological target: T1, Adrenergic receptor alpha-2 (Rattus norvegicus, UniProt P22086+P19328+P22909); test: Binding affinity against Alpha-2 adrenergic receptor is the ability to inhibit the specific [3H]-clonidine binding (0.4 nM) to rat isolated brain membranes by 50% was reported; 5.9*10e-8; type: tissue-based, Membrane
T1 sequence (P22086 whole entry): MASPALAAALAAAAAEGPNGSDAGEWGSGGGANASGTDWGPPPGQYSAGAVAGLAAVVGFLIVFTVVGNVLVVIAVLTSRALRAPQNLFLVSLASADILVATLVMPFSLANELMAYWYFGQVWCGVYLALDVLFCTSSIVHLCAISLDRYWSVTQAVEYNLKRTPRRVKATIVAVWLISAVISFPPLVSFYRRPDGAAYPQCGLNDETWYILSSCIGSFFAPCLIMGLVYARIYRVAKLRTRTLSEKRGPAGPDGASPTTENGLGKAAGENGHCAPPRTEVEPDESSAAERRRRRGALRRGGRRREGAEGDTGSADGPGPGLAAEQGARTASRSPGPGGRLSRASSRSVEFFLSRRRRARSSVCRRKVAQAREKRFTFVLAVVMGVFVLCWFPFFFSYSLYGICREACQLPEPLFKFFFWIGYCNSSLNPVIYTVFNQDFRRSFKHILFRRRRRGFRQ
T1 sequence (P19328 whole entry): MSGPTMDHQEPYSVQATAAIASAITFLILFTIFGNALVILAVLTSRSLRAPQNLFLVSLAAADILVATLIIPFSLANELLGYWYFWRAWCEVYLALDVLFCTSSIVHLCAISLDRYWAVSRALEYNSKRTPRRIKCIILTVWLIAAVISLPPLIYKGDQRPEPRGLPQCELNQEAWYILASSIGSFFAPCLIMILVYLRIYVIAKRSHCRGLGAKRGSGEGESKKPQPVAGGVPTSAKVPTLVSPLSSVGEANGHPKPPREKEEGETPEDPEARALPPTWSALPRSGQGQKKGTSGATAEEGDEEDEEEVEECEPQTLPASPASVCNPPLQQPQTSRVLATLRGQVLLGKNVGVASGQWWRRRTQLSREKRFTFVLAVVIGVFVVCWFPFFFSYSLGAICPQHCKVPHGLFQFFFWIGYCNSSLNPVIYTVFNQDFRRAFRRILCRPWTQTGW
T1 sequence (P22909 whole entry): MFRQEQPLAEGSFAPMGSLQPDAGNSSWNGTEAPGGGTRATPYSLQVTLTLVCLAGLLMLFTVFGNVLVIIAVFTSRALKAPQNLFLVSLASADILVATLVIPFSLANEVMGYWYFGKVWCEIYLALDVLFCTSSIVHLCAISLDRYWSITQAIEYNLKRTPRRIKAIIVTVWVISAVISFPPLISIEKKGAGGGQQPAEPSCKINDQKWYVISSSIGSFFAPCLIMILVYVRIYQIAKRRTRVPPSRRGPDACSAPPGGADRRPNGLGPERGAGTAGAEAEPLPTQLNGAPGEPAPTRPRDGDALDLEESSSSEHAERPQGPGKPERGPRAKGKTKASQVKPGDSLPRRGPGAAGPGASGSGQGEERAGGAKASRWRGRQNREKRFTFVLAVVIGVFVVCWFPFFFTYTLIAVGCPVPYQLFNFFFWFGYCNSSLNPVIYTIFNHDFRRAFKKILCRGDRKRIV

[3] = Apparent partion coefficient of compound was evaluated in octanol/buffer at pH of 7.4 at 37 degree Centigrade; type: physicochemical; conditions: pH 7.4
[4] = biological target: T2, Adrenergic receptor alpha-1 (Rattus norvegicus, UniProt P15823+P23944+P43140); test: Binding affinity against alpha-1 adrenergic receptor is the ability to inhibit the specific [3H]prazosin binding (0.2 nM) to rat isolated brain membranes by 50% was reported; 8.9*10e-7; type: tissue-based, Membrane
T2 sequence (P15823 whole entry): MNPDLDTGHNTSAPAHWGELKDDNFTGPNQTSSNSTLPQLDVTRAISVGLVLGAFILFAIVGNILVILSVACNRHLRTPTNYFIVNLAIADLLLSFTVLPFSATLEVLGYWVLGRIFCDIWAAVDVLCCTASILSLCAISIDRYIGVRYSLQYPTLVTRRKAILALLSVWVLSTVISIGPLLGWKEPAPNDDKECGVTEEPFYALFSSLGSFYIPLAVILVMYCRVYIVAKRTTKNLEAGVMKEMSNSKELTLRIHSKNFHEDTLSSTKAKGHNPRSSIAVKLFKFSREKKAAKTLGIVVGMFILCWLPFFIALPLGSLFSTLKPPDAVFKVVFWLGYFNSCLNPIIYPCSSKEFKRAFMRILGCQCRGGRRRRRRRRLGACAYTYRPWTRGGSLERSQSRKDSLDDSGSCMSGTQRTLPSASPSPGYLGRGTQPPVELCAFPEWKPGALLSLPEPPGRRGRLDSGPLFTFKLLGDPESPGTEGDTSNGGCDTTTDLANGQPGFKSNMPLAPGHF
T2 sequence (P23944 whole entry): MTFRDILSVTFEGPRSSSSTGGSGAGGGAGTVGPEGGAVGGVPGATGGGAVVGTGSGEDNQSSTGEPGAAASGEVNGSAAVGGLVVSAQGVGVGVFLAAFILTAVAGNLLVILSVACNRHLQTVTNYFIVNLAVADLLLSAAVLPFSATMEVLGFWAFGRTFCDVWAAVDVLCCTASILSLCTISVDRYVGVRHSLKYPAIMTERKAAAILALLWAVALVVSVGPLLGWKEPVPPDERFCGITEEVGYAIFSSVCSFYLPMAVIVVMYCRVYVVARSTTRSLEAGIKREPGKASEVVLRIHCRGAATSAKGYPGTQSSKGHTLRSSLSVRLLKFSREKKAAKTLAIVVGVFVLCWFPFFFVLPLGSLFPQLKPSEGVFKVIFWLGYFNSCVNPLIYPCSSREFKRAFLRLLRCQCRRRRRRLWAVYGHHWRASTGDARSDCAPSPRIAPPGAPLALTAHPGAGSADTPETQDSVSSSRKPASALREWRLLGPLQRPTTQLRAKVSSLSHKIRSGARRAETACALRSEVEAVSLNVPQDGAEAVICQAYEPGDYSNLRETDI
T2 sequence (P43140 whole entry): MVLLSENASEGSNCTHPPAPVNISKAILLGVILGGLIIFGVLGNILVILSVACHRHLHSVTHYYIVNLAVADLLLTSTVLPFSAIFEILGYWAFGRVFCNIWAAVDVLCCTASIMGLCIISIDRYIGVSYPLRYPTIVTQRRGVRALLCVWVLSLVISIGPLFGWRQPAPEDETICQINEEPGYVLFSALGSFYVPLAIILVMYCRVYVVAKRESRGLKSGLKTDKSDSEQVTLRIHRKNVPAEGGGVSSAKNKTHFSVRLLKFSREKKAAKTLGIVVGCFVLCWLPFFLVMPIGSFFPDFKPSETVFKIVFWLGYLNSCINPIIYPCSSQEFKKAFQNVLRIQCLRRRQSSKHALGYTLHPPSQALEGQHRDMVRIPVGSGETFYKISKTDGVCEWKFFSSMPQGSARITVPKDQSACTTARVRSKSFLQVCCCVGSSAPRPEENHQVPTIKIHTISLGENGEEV

Rattus norvegicus [5] = test: Hypotensive activity (25% decrease in arterial pressure) after i.v. administration to anesthetized normotensive rats.
[6] = biological target: T2, Adrenergic receptor alpha-1; test: Binding affinity against alpha-1 adrenergic receptor is the ability to inhibit the specific [3H]prazosin binding (0.2 nM) to rat isolated brain membranes by 50% was reported; 6.1*10e-5; type: tissue-based, Membrane
[7] = biological target: T1, Adrenergic receptor alpha-2; test: Binding affinity against Alpha-2 adrenergic receptor is the ability to inhibit the specific [3H]clonidine binding (0.4 nM) to rat isolated brain membranes by 50% was reported; 1.4*10e-7; type: tissue-based, Membrane
In short: (§1)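 Whole rat brain (minus cerebellum) from male Wistar rats (200–250 g), homogenized in ice-cold 50 mM Tris-HCl pH 7.7 and washed twice at 50000g. […] Bound ligand was collected by rapid filtration and counted. IC50 was derived by log-probit analysis.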

[8] = biological target: T1, Adrenergic receptor alpha-2; test: 50% inhibition of specific [3H]clonidine binding (0.4 nM) to Alpha-2 adrenergic receptors in rat isolated brain membranes; type: cell membranes, Membrane
In short: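 Whole rat brain (minus cerebellum) from male Wistar rats (200–250 g), homogenized in ice-cold 50 mM Tris-HCl pH 7.7 and washed twice at 50000g. Bound ligand was collected by rapid filtration and counted. IC50 was derived by log-probit analysis.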

[9] = biological target: T2, Adrenergic receptor alpha-1; test: Binding affinity against alpha-1 adrenergic receptor is the ability to inhibit the specific [3H]prazosin binding (0.2 nM) to rat isolated brain membranes by 50% was reported.
[10] = biological target: T2, Adrenergic receptor alpha-1; test: Binding affinity against alpha-1 adrenergic receptor is the ability to inhibit the specific [3H]-prazosin binding (0.2 nM) to rat isolated brain membranes by 50% was reported; 5*10e-4; type: tissue-based, Membrane
In short: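 Brain membranes were prepared from male Wistar rats (200–250 g, cerebellum removed) in ice-cold 50 mmol/L Tris-HCl, pH 7.7, with two 50000g spins, and used at 1 mg/mL protein (Lowry). […] Bound label was collected by vacuum filtration and counted. IC50 came from log probit analysis.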

[11] = biological target: T1, Adrenergic receptor alpha-2; test: Binding affinity against Alpha-2 adrenergic receptor is the ability to inhibit the specific [3H]clonidine binding (0.4 nM) to rat isolated brain membranes by 50% was reported; 2.5*10e-8; type: tissue-based, Membrane
[12] = biological target: T1, Adrenergic receptor alpha-2; test: Binding affinity against Alpha-2 adrenergic receptor is the ability to inhibit the specific [3H]clonidine binding (0.4 nM) to rat isolated brain membranes by 50% was reported; 1.6*10e-8; design: species or system Membrane
In short: as §1

[13] = biological target: T1, Adrenergic receptor alpha-2; test: Binding affinity against alpha-2 adrenergic receptor is the ability to inhibit the specific [3H]clonidine binding (0.4 nM) to rat isolated brain membranes by 50% was reported.; design: species or system Membrane
In short: as §1

| SMILES | pC60 (Rattus norvegicus [1]) [uM kg-1] | logD [3] | pC25 (Rattus norvegicus [5]) [uM kg-1] | IC50 [9] [nM] | other results |
| --- | --- | --- | --- | --- | --- |
| c1ccc(C2CC2)c(OCC2=NCCN2)c1 [CIRAZOLINE] | 2.36 | 0.53 |  |  | IC50 [2]: 59 nM; IC50 [4]: 890 nM |
| Cc1cccc(C)c1NC1=NCCCS1 [XYLAZINE] | -0.02 |  | 0.62 |  | IC50 [6]: 61000 nM; IC50 [7]: 140 nM |
| Cc1cc(C(C)(C)C)c(O)c(C)c1CC1=NCCN1 [OXYMETAZOLINE] | 2.24 | -0.32 |  |  |  |
| CNCC(O)c1cccc(NS(C)(=O)=O)c1 (stereo not given) [AMIDEPHRINE MESYLATE] | 1.36 |  |  | 40000 | IC50 [8]: 1900 nM |
| C=CCN1CCc2nc(N)sc2CC1 [TALIPEXOLE] | 0.69 |  | 1.43 |  | IC50 [10]: 500000 nM; IC50 [11]: 25 nM |
| c1cc2c(c(NC3=NCCN3)c1)CCCC2 [TRAMAZOLINE] | 1.8 |  | 0.55 |  | IC50 [12]: 16 nM |
| FC(F)(F)c1ccc(Cl)c(NC2=NCCN2)c1 | 1.21 | 1.54 |  | 470 | IC50 [13]: 150 nM |
| c1ccc2c(CC3=NCCN3)cccc2c1 [NAPHAZOLINE] | 1.83 |  | 0.95 |  |  |
| CCCN(CCC)C1CCc2c(ccc(O)c2O)C1 (stereo not given) | 0.54 |  |  | 15000 | IC50 [8]: 80 nM |
| CNC[C@H](O)c1cccc(O)c1 [PHENYLEPHRINE] | 1.55 |  |  |  |  |
